Test results taken from ChEMBL document CHEMBL1121715, “New antiarrhythmic agents. 4. 1'-(Aminoalkyl)-1,2,3,4-tetrahydronaphthalene-1-spiro-3'-pyrrolidine-2',5'-dione derivatives” (J Med Chem, 1981).

How the values were obtained:
[1] = organism: Mus musculus; assay: Percentage toxicity measured as convulsions.; type: organism-based; conditions: in vivo
Procedure, shortened: (§1)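 Mice (groups of 10) were dosed sc with drug in 0.9% saline and watched for 20 min for overt toxicity (ataxia, convulsions, loss of righting reflex, death) before chloroform exposure.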

[2] = organism: Mus musculus; assay: Percentage toxicity measured as ataxia.; type: organism-based; conditions: in vivo; procedure, shortened: as §1
[3] = system: Mus musculus; assay: Protection against chloroform induced arrhythmias in mice after subcutaneous administration at 100 mg/kg dose.; type: functional
Procedure, shortened: (§2)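 Groups of 10 unanesthetized mice got sc injection of drug in 0.9% saline. After 20 min observation they were placed one by one in chloroform-vapor-saturated air. When breathing stopped, the thorax was opened and the heart inspected by eye; coordinated ventricular contractions counted as protected.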

[4] = Percentage toxicity measured as death of mice.; type: organism-based; design: concentration or dose not given beside the values; conditions: mouse, in vivo; read-out: Death
[5] = organism: Mus musculus; assay: Percentage toxicity measured as loss of righting reflex.; type: organism-based; conditions: in vivo; procedure, shortened: as §1
[6] = system: Mus musculus; assay: Protection against chloroform induced arrhythmias was measured in mice after sc administration at given dose; type: functional; procedure, shortened: as §2
[7] = system: Mus musculus; assay: Ataxia was measured in mice after sc administration at given dose; type: functional
Procedure, shortened: (§3)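 Mice in groups of 10 received drug sc in 0.9% saline and were watched 20 min for overt toxicity before chloroform exposure. At least three doses were given.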

[8] = system: Mus musculus; assay: Protection against chloroform induced arrhythmias was measured in mice after sc administration at given dose.; type: functional; procedure, shortened: as §2
[9] = system: Mus musculus; assay: Ataxia was measured in mice after sc administration at given dose.; type: functional; procedure, shortened: as §3
[10] = system: Canis familiaris; assay: % ectopic beats was measured in unanesthetized dog at 0.32+/-0.11 dose; 2+/-2
[11] = system: Canis familiaris; assay: MABP value was measured in anesthetized dog at 0.32+/-0.11 dose.; type: functional, Canis lupus familiaris
[12] = organism: Canis familiaris; assay: The dose at which toxicity was measured.; type: organism-based, Canis lupus familiaris; conditions: dog, in vivo
Procedure, shortened: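 Adult female dogs (6.7–14.5 kg) had two-stage ligation of the left anterior descending coronary artery the day before testing. After control ventricular rate, % ectopic beats and mean arterial pressure were recorded, the drug (HCl salt, isotonic solution) was infused iv without anesthesia at 0.1, 0.5 or 1.0 (mg/kg)/min, mostly 0.5. Infusion continued until the arrhythmia was abolished or cardiovascular/CNS toxicity appeared. Cumulative dose is given in mmol/kg; toxicity included convulsion and P-R prolongation ≥25%.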

[13] = system: Canis familiaris; assay: Ventricular rate was measured in anesthetized dog at 0.32+/-0.11 dose; type: functional, Canis lupus familiaris, Heart; conditions: in the assay text read “unanesthetized” for “anesthetized”
Procedure, shortened: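 Adult female dogs (6.7–14.5 kg) had ventricular arrhythmias from two-stage ligation of the left anterior descending coronary artery the day before. Ventricular rate (bpm) was read at maximal antiarrhythmic effect against cumulative dose.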

[14] = Mus musculus, sc, read-out: ED50

## CCN(CC)CCCN1C(=O)CC(c2ccccc2)C1=O (stereo not drawn)
[1]
  Convulsion: 0%
[2]
  Ataxia: 0%
[3]
  Protection: 30%
[4]
  mortality: 0%
[5]
  Loss of righting reflex: 0%

## CN(CCO)CCN1C(=O)CC2(CCCc3ccccc32)C1=O (stereo not drawn)
[1]
  Convulsion: 0%
[2]
  Ataxia: 0%
[3]
  Protection: 30%
[4]
  mortality: 0%
[5]
  Loss of righting reflex: 0%

## CCN(CC)CCCN1C(=O)CC2(CCCc3ccc(C)cc32)C1=O (stereo not drawn)
[1]
  Convulsion: 0%
[2]
  Ataxia: 0%
[3]
  Protection: 70%
[6]
  ED50: 210 µmol/kg
[4]
  mortality: 0%
[5]
  Loss of righting reflex: 0%

## CCN(CC)C(C)CCN1C(=O)CC2(CCCc3ccc(O)cc32)C1=O (stereo not drawn)
[1]
  Convulsion: 100%
[2]
  Ataxia: 100%
[7]
  ED50: 80 µmol/kg
[3]
  Protection: 80%
[6]
  ED50: 80 µmol/kg
[4]
  mortality: 20%
[5]
  Loss of righting reflex: 100%

## CCCC1(c2ccccc2)CC(=O)N(CCN(C)C)C1=O (stereo not drawn)
[1]
  Convulsion: 0%
[2]
  Ataxia: 100%
[8]; [14]
  ED50: 390 µmol/kg
[3]
  Protection: 40%
[4]
  mortality: 0%
[5]
  Loss of righting reflex: 0%
[9]
  ED50: 270 µmol/kg

## CCN(CC)CCCN1C(=O)CC2(CCCc3ccc(OC(C)C)cc32)C1=O (stereo not drawn)
[1]
  Convulsion: 100%
[2]
  Ataxia: 100%
[7]
  ED50: 110 µmol/kg
[3]
  Protection: 90%
[6]
  ED50: 140 µmol/kg
[4]
  mortality: 0%
[5]
  Loss of righting reflex: 0%

## O=C1NC(=O)C(C2CCc3ccccc3C2)N1 (stereo not drawn)
[1]
  Convulsion: 0%
[2]
  Ataxia: 0%
[3]
  Protection: 20%
[4]
  mortality: 0%
[5]
  Loss of righting reflex: 0%

## CN(CCO)CCN1C(=O)CC2(CCc3ccccc3C2)C1=O (stereo not drawn)
[1]
  Convulsion: 40%
[2]
  Ataxia: 100%
[3]
  Protection: 30%
[4]
  mortality: 0%
[5]
  Loss of righting reflex: 0%

## CCN(CC)CCCN1C(=O)CC2(CCCc3ccc(Cl)cc32)C1=O (stereo not drawn)
[1]
  Convulsion: 0%
[2]
  Ataxia: 100%
[7]
  ED50: 110 µmol/kg
[3]
  Protection: 90%
[6]
  ED50: 160 µmol/kg
[4]
  mortality: 0%
[5]
  Loss of righting reflex: 0%

## CN(CCO)CCCCN1C(=O)CC2(CCCc3ccccc32)C1=O (stereo not drawn)
[1]
  Convulsion: 0%
[2]
  Ataxia: 0%
[3]
  Protection: 10%
[4]
  mortality: 0%
[5]
  Loss of righting reflex: 0%

## CN(CCO)CCCN1C(=O)CC2(CCCc3ccccc32)C1=O (stereo not drawn)
[1]
  Convulsion: 0%
[2]
  Ataxia: 0%
[7]
  ED50: 760 µmol/kg
[3]
  Protection: 30%
[6]
  ED50: 560 µmol/kg
[4]
  mortality: 0%
[5]
  Loss of righting reflex: 0%

## CCN(CC)CCCN1C(=O)CC2(CCCc3cc(OC)ccc32)C1=O (stereo not drawn)
[2]
  Ataxia: 100%
[3]
  Protection: 40%
[4]
  mortality: 0%
[5]
  Loss of righting reflex: 0%

## CCN(CC)C(C)CCN1C(=O)CC2(CCCc3cc(OC)ccc32)C1=O (stereo not drawn)
[1]
  Convulsion: 0%
[2]
  Ataxia: 60%
[3]
  Protection: 0%
[4]
  mortality: 0%
[5]
  Loss of righting reflex: 0%

## CCN(CC)C(C)CN1C(=O)CC2(CCCc3ccc(O)cc32)C1=O (stereo not drawn)
[1]
  Convulsion: 0%
[2]
  Ataxia: 50%
[3]
  Protection: 60%
[4]
  mortality: 0%
[5]
  Loss of righting reflex: 0%

## COCCN(C)CCCN1C(=O)CC2(CCCc3ccccc32)C1=O (stereo not drawn)
[1]
  Convulsion: 100%
[2]
  Ataxia: 100%
[3]
  Protection: 30%
[4]
  mortality: 0%
[5]
  Loss of righting reflex: 100%

## COc1ccc2c(c1)CCCC21CC(=O)N(CCN(C)C)C1=O (stereo not drawn)
[1]
  Convulsion: 0%
[2]
  Ataxia: 100%
[3]
  Protection: 20%
[4]
  mortality: 0%
[5]
  Loss of righting reflex: 0%

## CCN(CC)CCCCN1C(=O)CC2(CCCc3ccccc32)C1=O (stereo not drawn)
[1]
  Convulsion: 0%
[2]
  Ataxia: 100%
[7]
  ED50: 180 µmol/kg
[3]
  Protection: 90%
[6]
  ED50: 180 µmol/kg
[4]
  mortality: 0%
[5]
  Loss of righting reflex: 0%

## CCN(CC)C(C)CN1C(=O)CC2(CCCc3ccccc32)C1=O (stereo not drawn)
[1]
  Convulsion: 100%
[2]
  Ataxia: 100%
[3]
  Protection: 50%
[4]
  mortality: 0%
[5]
  Loss of righting reflex: 0%

## O=C1CC2(CCCc3ccccc32)C(=O)N1CCCN1CCOCC1 (stereo not drawn)
[1]
  Convulsion: 0%
[2]
  Ataxia: 100%
[3]
  Protection: 20%
[4]
  mortality: 0%
[5]
  Loss of righting reflex: 0%

## CCN(CC)CCCN1C(=O)CC2(CCCc3ccccc32)C1=O (stereo not drawn)
[1]
  Convulsion: 0%
[2]
  Ataxia: 100%
[7]
  ED50: 190 µmol/kg
[3]
  Protection: 80%
[6]
  ED50: 200 µmol/kg
[4]
  mortality: 0%
[5]
  Loss of righting reflex: 0%

## CCN(CC)CCCCN1C(=O)CC2(CCCc3cc(O)ccc32)C1=O (stereo not drawn)
[1]
  Convulsion: 0%
[2]
  Ataxia: 0%
[8]; [14]
  ED50: 260 µmol/kg
[3]
  Protection: 70%
[4]
  mortality: 0%
[5]
  Loss of righting reflex: 0%

## NCCCCCN1C(=O)CC2(CCCc3ccccc32)C1=O (stereo not drawn)
[1]
  Convulsion: 0%
[2]
  Ataxia: 0%
[3]
  Protection: 20%
[4]
  mortality: 0%
[5]
  Loss of righting reflex: 0%

## CCN(CC)C(C)CCN1C(=O)CC2(CCCc3ccccc32)C1=O (stereo not drawn)
[1]
  Convulsion: 0%
[2]
  Ataxia: 100%
[3]
  Protection: 40%
[4]
  mortality: 0%
[5]
  Loss of righting reflex: 0%

## COc1ccc2c(c1)CCCC21CC(=O)N(CCCN(C)C)C1=O (stereo not drawn)
[1]
  Convulsion: 0%
[2]
  Ataxia: 100%
[3]
  Protection: 0%
[4]
  mortality: 0%
[5]
  Loss of righting reflex: 0%

## CCN(CC)CCCCCN1C(=O)CC2(CCCc3ccccc32)C1=O (racemic)
[1]
  Convulsion: 0%
[2]
  Ataxia: 0%
[8]; [14]
  ED50: 240 µmol/kg
[3]; 100 mg/kg
  Protection: 80%
[4]
  mortality: 0%
[5]
  Loss of righting reflex: 0%

## CCN(CC)CCCCCN1C(=O)CC2(CCCc3ccccc32)C1=O (single isomer, unassigned; (+))
[8]
  ED50: 210 µmol/kg
[3]; 100 mg/kg
  Protection: 50%

## CCN(CC)CCCCCN1C(=O)CC2(CCCc3ccccc32)C1=O (single isomer, unassigned; (-))
[1]
  Convulsion: 30%
[2]
  Ataxia: 100%
[8]
  ED50: 160 µmol/kg
[3]; 100 mg/kg
  Protection: 90%

## Cc1cccc(C)c1NC(=O)C(C)N (stereo not drawn) [TOCAINIDE]
[10]
  Ectopic beats: 2%
[11]
  MABP: 108 mmHg
[1]
  Convulsion: 0%
[2]
  Ataxia: 10%
[12]
  Cumulative dose: 0.3
[8]; [14]
  ED50: 1300 µmol/kg
[3]
  Protection: 20%
[4]
  mortality: 0%
[13]
  Ventricular rate: 148 beats min-1
[5]
  Loss of righting reflex: 0%
[9]
  ED50: 760 µmol/kg
